Assay outcomes as filed in PubChem.
hERG protect = compounds protecting human hERG from proarrhythmic drug block. 0.51% of 310,000 active. CHO-hERG, FluxOR thallium flux, dofetilide IC70 present. activation (rescue from dofetilide block), less the hit threshold, % at 10 µM. AID 1511;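 active = activation above the mean of controls blocked by dofetilide plus 5 SD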;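 note: thallium influx through hERG after potassium depolarization seen as dye fluorescence rise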
KCNQ1 act = potentiates or activates the human KCNQ1 potassium channel; B-score at 10 µM; AID 2648; 0.35% of 310,000 active; P51787; CHO-K1 KCNQ1, thallium flux FluxOR fluorescence; active compounds read high;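 active = fluorescence ratio B-score, a plate-corrected score, at least three library SD, with initial intensity B-score within 5 SD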
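Test system: CHO-K1 cells stably expressing KCNQ1 / Medium: assay buffer / Also added: depolarizing K+/Tl+ stimulus, K2SO4 and Tl2SO4 each 12.5 mM in 5x stock / Incubation: 90 min dye loading and 20 min compound exposure, both at room temperature / Signal: thallium influx via FluxOR fluorescence, kinetic imaging / Evaluation: B score of baseline-normalized fluorescence ratio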
KCNK3 block = human KCNK3 channel inhibition, primary screen; 0.84% of 340,000 active; O14649; B-score at 10 µM; CHO-KCNK3 thallium flux, FluxOR fluorescence; active compounds read low; AID 602410;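 active = B-score under library mean minus 4 SD, starting fluorescence ratio at most library mean plus 5 SD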;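 note: more negative B-score means stronger inhibition of thallium flux through KCNK3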
Target sequence (O14649 whole entry, looked up): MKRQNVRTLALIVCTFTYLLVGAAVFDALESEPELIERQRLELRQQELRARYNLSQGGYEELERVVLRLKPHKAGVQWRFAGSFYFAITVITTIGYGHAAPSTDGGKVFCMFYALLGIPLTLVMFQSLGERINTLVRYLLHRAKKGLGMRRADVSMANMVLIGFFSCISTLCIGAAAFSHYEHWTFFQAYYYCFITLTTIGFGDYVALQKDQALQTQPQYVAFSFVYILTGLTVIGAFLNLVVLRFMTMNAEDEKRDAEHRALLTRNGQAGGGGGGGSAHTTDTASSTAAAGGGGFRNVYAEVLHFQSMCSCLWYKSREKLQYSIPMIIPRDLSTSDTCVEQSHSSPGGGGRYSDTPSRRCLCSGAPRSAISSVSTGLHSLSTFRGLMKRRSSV
KCNK9 block = blocks the human KCNK9 two-pore domain potassium channel. Q9NPC2. HEK293 KCNK9, FluxOR thallium flux fluorescence; active compounds read low. B-score at 10 µM. 1.2% of 310,000 active;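 active = ratio B-score over 3 SD below the library mean, with starting fluorescence within 5 SD of its mean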;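 note: negative B-score means less thallium flux so channel inhibition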
KCNQ1 block = blocks the human KCNQ1 potassium channel; CHO-K1 KCNQ1, FluxOR thallium flux fluorescence; active compounds read high; B-score at 10 µM; 1.3% of 310,000 active; AID 2642;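 active = compounds whose thallium flux B-score, printed positive for inhibition, exceeds three library SD while starting fluorescence stays within three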;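 note: channel opened by potassium depolarization with thallium stimulus after 20 min compound exposure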
* = called active by the depositor; i = inactive; nt = no result given. Rows were chosen to be rich in hits. Some 3.1% of all compounds tested hit in one or more screens of this group.

SMILES | hERG protect | KCNQ1 act | KCNK3 block | KCNK9 block | KCNQ1 block
CC1=NN(c2nc(-c3ccc(C)cc3)cs2)C(=O)C1N=Nc1ccccc1O (stereo not drawn) | -13.5 | i | i | i | 6*
O=C(NC(Nc1nc2ccc([N+](=O)[O-])cc2s1)(C(F)(F)F)C(F)(F)F)c1ccccc1Cl | -32.8 | i | i | i | 10*
O=C(Nc1ccc(N2CCN(C(=O)c3ccc(Cl)cc3)CC2)cc1)c1cc2ccccc2o1 | -11.8 | i | i | i | i
COc1cc(C(=O)OCC(=O)N2CCC(C)CC2)cc2c1OCCO2 | nt | nt | i | nt | nt
N#C/C(=C/c1ccc(N2CCOCC2)o1)C(=O)NC1CCCCC1 | -23.7 | i | i | i | 7*
COc1ccc(NC(=O)CSc2nc3ccccc3nc2N2CCCC2)c(OC)c1 | -6.0 | i | i | i | i
Cc1oc(/N=C/c2ccc(F)cc2)c(C#N)c1C | 7.7* | i | i | i | i
O=C(Nc1cccc(Cl)c1)N1CCN2C(=O)c3ccccc3C12c1ccccc1 (stereo not drawn) | -11.2 | i | i | i | 11*
CCOC(=O)c1sc(NC(=O)c2ccc(OC(C)=O)cc2)nc1C | -4.8 | 13* | i | i | i
O=C(CCN1Cc2ccccc2C1)c1ccc2c(c1)OCCO2 | -5.2 | 8* | i | i | i
Cc1ccc(C(=O)Nc2nc(=O)n(C(=O)C3CC3)s2)cc1 | 5.0* | i | i | i | i
Oc1ccc(-c2nnc(-c3ccccc3)c(-c3ccccc3)n2)cc1 | -9.5 | i | nt | i | i
CN(Cc1c(F)cccc1Cl)C(=O)CCc1c[nH]c2ccccc12 | -3.1 | i | i | i | i
Cc1cccc(C(=O)NC(=S)N2CCc3ccccc3C2)c1 | 21.1* | 13* | i | i | i
CCOC(=O)COc1ccccc1/C=N\NC(=O)c1cc2c(ccc3ccccc32)o1 | -18.3 | i | i | -6.84* | 10*
Cc1c(CCOC(=O)CC23CC4CC(CC(C4)C2)C3)sc[n+]1CC(=O)c1ccccc1 | -19.9 | i | i | i | 6*
Cn1c(Oc2ccc(Cl)cc2)c(C=O)c2ccccc21 | -2.9 | i | i | i | i
O=C(O)CSCC(=O)N(Cc1ccccc1)c1nc(-c2ccccc2)c(-c2ccccc2)s1 | -13.2 | i | i | i | 8*
Cc1ccc(S(=O)(=O)Cc2cc(F)c([N+](=O)[O-])cc2[N+](=O)[O-])cc1 | -25.6 | i | -10.4* | i | i
O=C(/C=C/c1ccccc1)NC(=S)Nc1ccc(N2CCOCC2)c(Cl)c1 | -11.1 | i | i | i | i
CCCn1cc(CN2CCCC(C(=O)c3ccc4c(c3)OCO4)C2)c(C)n1 (stereo not drawn) | -4.4 | i | i | i | i
CCCC1(c2ccccc2)NC(=O)N(CC(=O)NCC2COc3ccccc3O2)C1=O (stereo not drawn) | nt | nt | i | nt | nt
COc1ccc(C2SCC(=O)N2c2nnc(C34CC5CC(CC(C5)C3)C4)s2)cc1 (stereo not drawn) | -6.1 | i | i | i | i
CN(C)c1nc(NNC(=O)c2ccccc2)nc(N(C)C)n1 | nt | nt | i | nt | nt
CCOc1ccccc1OCCC(=O)N1CCN(S(=O)(=O)c2ccccc2[N+](=O)[O-])CC1 | nt | nt | i | nt | nt
SMILES | hERG protect | KCNQ1 act | KCNK3 block | KCNK9 block | KCNQ1 block
NC(=O)CSc1nc2c(c(=O)n1-c1ccccc1)C1(CCCCC1)Cc1ccccc1-2 | -3.1 | i | i | i | i
COc1cccc(CN2CCNC(=O)C2CC(=O)N(C)C2CCCCC2)c1 (stereo not drawn) | -11.2 | i | i | i | i
COCCN1C(=O)N[C@@H](c2cccc(F)c2)C(C(=O)OC)=C1C | 4.9* | i | i | i | i
COCCn1c(C)cc(C(=O)COC(=O)c2ccc(Cl)c(S(N)(=O)=O)c2)c1C | -9.7 | i | i | i | i
Cc1cccc(N2CCN(C(=O)CNC(=O)c3cccc([N+](=O)[O-])c3)CC2)c1C | 11.7* | i | i | i | i
COc1ccc(OC)c(C(=O)c2coc3cc(Br)c(O)c(Br)c23)c1 | -7.1 | i | i | -7.56* | i
CCc1nc(Nc2ccc3c(c2)OCCO3)c2oc3ccccc3c2n1 | -26.2 | i | i | -7.57* | i
Cc1ccc(S(=O)(=O)Oc2ccccc2/C=N/N=C(N)N)cc1 | -19.9 | i | i | i | i
Cc1ccccc1OCC(=O)NC(=S)Nc1ccc2c3c(cccc13)CC2 | -5.7 | i | i | i | i
COc1ccc(Cl)cc1NC(=O)CNCc1cccs1 | -7.9 | i | i | i | i
